pPAFAH FP inh – pPAFAH enzyme inhibitors, primary screen, biochemical, fluorescence polarization, human; 330,000 tested, 1.5% active; recombinant pPAFAH, FP-rhodamine probe fluorescence polarization; AID 463082, 2010; Platelet-activating factor acetylhydrolase (Homo sapiens), Q13093; inhibition, % at 3.39 µM;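 active means inhibition above the mean inhibition across the screen plus 3 SD, cut at about 25% in these data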;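 further: inhibitors block binding of the rhodamine activity-based probe so polarization drops; 0% = enzyme with DMSO and 100% = wells lacking pPAFAH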
PAFAH1B2 FP inh – PAFAH1B2 enzyme inhibitors, primary screen, biochemical, fluorescence polarization, human. Platelet-activating factor acetylhydrolase IB subunit alpha2 (Homo sapiens), P68402. recombinant PAFAH1B2, FP-rhodamine activity probe. inhibition, % at 3.39 µM. 340,000 tested, 1.2% active. AID 492953, 2010;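 active means inhibition above the mean of all tested compounds plus 3 SD, cut at about 24% in these data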;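 further: 0% = enzyme with DMSO and 100% = wells lacking PAFAH1B2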
Target sequence (P68402 whole entry, looked up): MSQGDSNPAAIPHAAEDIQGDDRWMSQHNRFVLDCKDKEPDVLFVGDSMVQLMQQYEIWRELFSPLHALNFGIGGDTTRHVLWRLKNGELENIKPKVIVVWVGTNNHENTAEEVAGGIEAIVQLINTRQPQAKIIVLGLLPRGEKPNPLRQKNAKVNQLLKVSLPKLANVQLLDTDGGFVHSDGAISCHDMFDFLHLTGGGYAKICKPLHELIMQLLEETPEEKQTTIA
PAFAH1B3 FP inh – PAFAH1B3 enzyme inhibitors, primary screen, biochemical, fluorescence polarization, human; 340,000 tested, 0.28% active; Platelet-activating factor acetylhydrolase IB subunit alpha1 (Homo sapiens), Q15102; inhibition, % at 3.39 µM; recombinant PAFAH1B3, FP-rhodamine probe;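 active means inhibition above the screen-wide average of all tested compounds plus 3 SD, cut at about 25% in these data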;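 further: 0% = enzyme with DMSO only and 100% = wells lacking PAFAH1B3 protein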
PAFAH2 inh – PAFAH2 enzyme inhibitors, primary screen, biochemical, fluorescence polarization, human | inhibition, % at 3.39 µM | AID 492956, 2010 | recombinant PAFAH2, FP-rhodamine activity probe | Platelet-activating factor acetylhydrolase 2, cytoplasmic (Homo sapiens), Q99487 | 340,000 tested, 0.99% active;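 active means inhibition above the mean over all tested compounds plus 3 SD, cut at about 30% in these data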;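 further: inhibitors block probe labeling of enzyme so polarization drops; 0% = enzyme with DMSO and 100% = wells lacking PAFAH2 protein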
HTRA1 inhibitor – HTRA1 serine protease inhibitors, primary screen, biochemical, fluorescence polarization, HTS; inhibition, % at 5.96 µM; recombinant HTRA1, FP-rhodamine activity-based probe; AID 504803, 2011; 340,000 tested, 0.5% active; in the data active means inhibition above about 36%;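 further: 0% = enzyme with DMSO and 100% = wells lacking enzyme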
ABHD4 inh – ABHD4 inhibitors, primary screen, biochemical, fluorescence polarization, mouse; purified mABHD4, FP-Rh probe fluorescence polarization; 370,000 tested, 0.54% active; AID 720543, 2013; (Lyso)-N-acylphosphatidylethanolamine lipase (Mus musculus), Q8VD66; inhibition, % at 8.92 µM;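 active means inhibition exceeding the mean over every tested compound plus 3 SD, cut at about 30% in these data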;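 further: 0% = plate median of compound wells and 100% = S159A mutant with DMSO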
Target sequence (Q8VD66 whole entry, looked up): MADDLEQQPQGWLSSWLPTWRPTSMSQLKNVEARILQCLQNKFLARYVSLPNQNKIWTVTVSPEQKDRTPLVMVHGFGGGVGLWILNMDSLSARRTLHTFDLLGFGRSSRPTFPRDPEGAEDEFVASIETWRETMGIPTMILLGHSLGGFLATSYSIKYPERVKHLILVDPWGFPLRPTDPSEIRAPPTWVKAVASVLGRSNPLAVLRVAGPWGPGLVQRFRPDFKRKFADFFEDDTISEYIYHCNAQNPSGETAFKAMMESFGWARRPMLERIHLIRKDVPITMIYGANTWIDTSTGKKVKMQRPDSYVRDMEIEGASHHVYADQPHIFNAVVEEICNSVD
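Assay system: mABHD4 protein; medium: HEPES pH 7.0, NaCl, Pluronic buffer; dosing: 8.92 µM, single dose; schedule: 45 min + 60 min at 25 °C; signal: FP readout, ex 525 nm / em 598 nm; read-out: normalized percent inhibition of probe labeling; repeats: single replicate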
ABHD4 confirm – ABHD4 inhibitors, retest, confirmation, biochemical, fluorescence polarization, mouse; inhibition, % at 8.92 µM; 1,800 tested, 55% active; purified mABHD4, FP-Rh probe fluorescence polarization; AID 720658, 2013; shares compounds with ABHD4 inh;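 active means mean inhibition across replicates above the hit cutoff set in the primary screen, cut at about 30% in these data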;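 further: 0% = wild-type ABHD4 with DMSO and 100% = catalytically dead S159A mutant with DMSO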
The depositor's hits bear a star; x = no result shown; ! = a repeat was not active. Compounds with a hit are over-represented: about 2.8% of the library has one in this group of screens.

SMILES	pPAFAH FP inh	PAFAH1B2 FP inh	PAFAH1B3 FP inh	PAFAH2 inh	HTRA1 inhibitor	ABHD4 inh	ABHD4 confirm
CCC(C)Sc1cccc(-c2nc3ccc(C)cn3c2NCc2ccccc2)c1 (stereo unspecified)	21	12	2	16	-22	36*!	32*
O=C(NCCCc1ccccc1)[C@H](Cc1c[nH]c2ccccc12)NC1(C(=O)NCCc2c[nH]c3ccccc23)CCC1	x	x	x	x	x	-13	x
Nc1[nH]c(C(=O)c2ccccc2)c(-c2ccc(Cl)c(F)c2)c1C(=O)NCCc1c[nH]c2ccccc12	x	x	x	x	x	40*	43*
COc1ccc(/C=N/NC(=O)c2nn(-c3ccc(Cl)cc3)c(=O)c3c(N)scc23)cc1	22	10	8	5	22	30*	17
Cc1ccc(Nc2nc(NCc3ccco3)c3ccccc3n2)cc1	18	-1	11	8	-37	36*	41*
COc1ccc(CCNC(=O)COC(=O)/C=C/c2cccc(F)c2)cc1	7	8	7	24	-5	-5	x
O=c1c(-c2cccc3ccccc23)[n+]([O-])c2ccccc2n1O	10	2	3	11	3	49*	14
S=C(NC1CCCCC1)N(CCc1nc2ccccc2[nH]1)C1CCCC1	-1	8	3	-1	-23	51*	53*
Cc1ccc(-n2c(Cc3cccs3)nnc2SCc2ccc([N+](=O)[O-])cc2)cc1	x	x	x	x	x	-2	x
CC(C)(C)c1ccc(S(=O)(=O)N2CCCC2C(=O)N2CCc3ccccc3C2)cc1 (stereo unspecified)	x	x	x	x	x	-2	x
CCC[C@@H](CN1CCC[C@H]1CN1C(N)=NC[C@H]1CC(C)C)N1C[C@@H]([C@H](C)CC)N(CCc2ccc(Cl)c(Cl)c2)C1=N	-3	0	10	4	-1	38*	34*
Cc1ccc(CNC(=O)O[C@H]2CC[C@@]34CCCN3C(=O)CCC[C@H]4C2)o1	x	x	x	x	x	-4	x
COc1ccc(N2CCN(C(=O)Cn3cncn3)CC2)cc1	-3	-2	-7	-10	1	37*	3
Cc1ccc(NC(=O)CSc2nnc(-c3cccnc3)n2Cc2ccco2)c(C)c1	x	x	x	x	x	4	x
COC(=O)[C@]12C[C@H](CC(=O)NCC3CCCCC3)C(=O)N(Cc3ccco3)C1=C[C@H](C(C)(C)C)O[C@@H]2C	x	x	x	x	x	11	x
COc1ccc(CCN(Cc2cccs2)S(=O)(=O)c2ccccc2)cc1OC	x	x	x	x	x	-5	x
CCCCC1OC2(C)OC(=N)C1(C#N)C(C#N)(C#N)C2c1ccccc1 (stereo unspecified)	11	8	4	7	6	30*	10
CC1(C)CC(=O)C2=C(C1)NC1=C(C(=O)c3ccccc31)C2c1cc([N+](=O)[O-])ccc1O (stereo unspecified)	18	4	6	9	32	49*	66*
O=c1cc(CSc2nnnn2-c2ccccc2)[nH]c2[nH]n(-c3ccccc3)c(=O)c12	24	15	9	13	22	32*	5
CCN(CC)c1ccc2cc(C(N)=O)c(=O)oc2c1	3	6	4	7	10	41*	4
CCNc1ccc(C(=O)OCC(=O)NCc2ccc(C)cc2)cc1[N+](=O)[O-]	-2	1	1	1	-10	1	x
Cc1ccccc1CN1CCCCC(NC(=O)c2ccc(Br)cc2)C1=O (stereo unspecified)	x	x	x	x	x	-4	x
CCc1ccc(OCC(=O)Nc2ccc(N3CCN(C(=O)c4ccccc4)CC3)cc2)cc1	11	3	10	1	-6	58*	7
O=c1[nH]c(Cc2cccs2)nc2ccccc12	4	1	1	-3	-3	2	x
O=c1c2ccccc2n(Cc2ccco2)n1[C@@H](Cc1ccccc1)Cn1cc(C2CCCC2)nn1	x	x	x	x	x	-1	x
SMILES	pPAFAH FP inh	PAFAH1B2 FP inh	PAFAH1B3 FP inh	PAFAH2 inh	HTRA1 inhibitor	ABHD4 inh	ABHD4 confirm
CCCCNC(=O)C1CCCN1C(=O)NCc1ccccc1OC (stereo unspecified)	x	x	x	x	x	1	x
O=C(COc1c(Br)cc(Br)c2cccnc12)N1CCCCC1	6	0	-2	-3	3	1	x
O=C(COC(=O)c1c(F)cccc1F)NCc1cccs1	6	5	12	20	4	0	x
O=C1NC(=O)C2(N1)C(=O)c1cccc3cccc2c13 (stereo unspecified)	x	x	x	x	23	78*	16
Nc1[nH]c(C(=O)c2ccccc2)c(-c2ccc(Cl)c(Cl)c2)c1C(=O)NCCc1c[nH]c2ccccc12	x	x	x	x	x	33*	19
CCCCNc1c(-c2ccc(SC(C)CC)c(OC)c2)nc2ccc(C)cn12 (stereo unspecified)	23	8	10	4	-19	36*	47*
COc1cc2c3c(c1)/C(=C1/SC(NC(C)=O)=NC1=O)C(=O)N3C(C)(C)C=C2C	8	10	4	4	9	38*	27
COc1ccc(-n2c(SCc3cccc4ccccc34)nnc2-c2ccccc2)cc1	x	x	x	x	x	-10	x
CC12CC3(C)CC(C)(C1)CC(C(=O)NC1=NCCS1)(C2)C3	-2	2	1	-10	1	14	x
COc1ccccc1NC(=O)NN1CCCCC1	5	5	1	-1	10	2	x
Cc1cc(C)cc(N(CC(=O)NC2CCC(C)CC2)S(=O)(=O)c2ccc(Br)s2)c1 (stereo unspecified)	x	x	x	x	x	3	x
Oc1ccc(Br)cc1C=Nc1ccc2c3c(cccc13)CC2	28*	5	13	6	20	55*	22
C#CCNC(=O)C[C@@H]1C(=O)N(CCc2ccc(Cl)cc2)/C2=C/CCCCC[C@@]21C(=O)OCC	x	x	x	x	x	21	x
CN1C(=O)C(C)(C)c2cc(S(=O)(=O)NCc3ccc(Cl)cc3)ccc21	6	7	10	6	-9	-5	x
COC(=O)CCCC1=CC2=CC(=O)C(C)(OC(=O)c3cccs3)C(=O)C2=CN1CCc1ccccn1 (stereo unspecified)	3	-2	8	0	0	10	x
Cc1ccc(C(=O)/C=C/N(C)C)o1	1	-2	9	1	-2	2	x
Nc1[nH]c(C(=O)c2ccccc2)c(-c2ccc3c(c2)OCO3)c1C(=O)NCCc1c[nH]c2ccccc12	x	x	x	x	x	33*	39*
Nc1ccc2c3c(cccc13)C(=O)N(c1ccccc1)C2=O	x	19	10	19	21	38*	33*
CCCCCCSc1cc(-c2nc3ccc(C)cn3c2NCc2ccccc2)ccc1OC	14	2	5	11	-12	40*	47*
Cc1ccc2c(c1)N1C(=O)c3ccccc3C1C1=C(CC(C)(C)CC1=O)N2 (stereo unspecified)	-3	2	-5	-3	-3	30*	46*
CCOc1ccc(C=NNC(=O)c2cc(-c3ccc(Cl)cc3)n[nH]2)cc1	x	x	x	x	x	-7	x

Source: PubChem BioAssay (The Scripps Research Institute Molecular Screening Center)
